“And” between values parts separate entries of the source, which are not always exact repeats. Equal entries are not always repeated. The source made the active and inactive calls.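 The calls were made as follows: active = compound with IC50 above 30 µM at both the APJ and CCR6 off-target receptors, and at most 10 µM at CXCR6; inactive = the rest.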
Legend:
Assay in all cases: antagonism across CCR6, APJ and CXCR6 receptors, profiling panel, selectivity assay for CXCR6 antagonist project, cell-based, CHO-K1 PathHunter beta-arrestin, luminescence, set 3 (AID 651708)
[1] = molecular target: Apelin receptor (Homo sapiens) (UniProt P35414); details: antagonist mode, APJ
Outline: (§1)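 test system = CHO-K1 PathHunter β-arrestin cell lines for APJ, CCR6 or CXCR6 | reagent = APJ 10 nM Apelin-13, CCR6 14 nM CCL20, CXCR6 CXCL16 | measured by = β-arrestin recruitment luminescence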

[2] = molecular target: C-C chemokine receptor type 6 (Homo sapiens) (UniProt P51684); details: antagonist mode
Outline: as §1

[3] = molecular target: C-X-C chemokine receptor type 6 (Homo sapiens) (UniProt O00574); details: antagonist mode
Outline: as §1

Chain of Apelin receptor (Homo sapiens) (P35414 whole entry, looked up): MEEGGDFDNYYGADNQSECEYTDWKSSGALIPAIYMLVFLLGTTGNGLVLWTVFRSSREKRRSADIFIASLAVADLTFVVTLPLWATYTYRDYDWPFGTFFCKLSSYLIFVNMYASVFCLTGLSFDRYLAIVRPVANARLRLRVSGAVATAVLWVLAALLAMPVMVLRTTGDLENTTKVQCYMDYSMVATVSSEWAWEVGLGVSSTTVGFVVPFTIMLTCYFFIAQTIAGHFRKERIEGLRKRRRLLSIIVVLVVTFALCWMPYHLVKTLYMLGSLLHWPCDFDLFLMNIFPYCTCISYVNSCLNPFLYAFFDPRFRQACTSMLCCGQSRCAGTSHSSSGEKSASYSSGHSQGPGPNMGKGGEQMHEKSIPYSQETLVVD
Chain of C-X-C chemokine receptor type 6 (Homo sapiens) (O00574 whole entry, looked up): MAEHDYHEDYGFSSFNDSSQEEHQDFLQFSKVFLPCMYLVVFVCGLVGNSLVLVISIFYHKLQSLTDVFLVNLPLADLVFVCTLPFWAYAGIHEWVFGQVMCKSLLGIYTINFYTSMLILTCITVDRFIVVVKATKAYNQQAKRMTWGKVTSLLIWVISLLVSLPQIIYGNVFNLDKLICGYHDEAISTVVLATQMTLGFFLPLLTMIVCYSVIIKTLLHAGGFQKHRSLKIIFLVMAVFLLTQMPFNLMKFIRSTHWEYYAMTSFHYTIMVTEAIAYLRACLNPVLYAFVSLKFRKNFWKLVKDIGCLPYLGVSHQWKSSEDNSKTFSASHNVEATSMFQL
Chain of C-C chemokine receptor type 6 (Homo sapiens) (P51684 whole entry, looked up): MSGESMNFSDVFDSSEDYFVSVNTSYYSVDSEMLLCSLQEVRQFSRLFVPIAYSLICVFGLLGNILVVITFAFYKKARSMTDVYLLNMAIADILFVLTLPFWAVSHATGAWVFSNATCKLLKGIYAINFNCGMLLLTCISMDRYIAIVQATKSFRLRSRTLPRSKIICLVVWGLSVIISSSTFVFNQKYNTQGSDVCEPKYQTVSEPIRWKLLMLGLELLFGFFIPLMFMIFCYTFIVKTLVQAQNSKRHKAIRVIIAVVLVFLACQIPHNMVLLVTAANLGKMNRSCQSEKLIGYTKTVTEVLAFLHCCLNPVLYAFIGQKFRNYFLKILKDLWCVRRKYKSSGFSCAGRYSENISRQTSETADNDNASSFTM

SMILES | IC50 ([1]; mean of runs) | IC50 ([1]; run 1) | IC50 ([1]; run 2) | IC50 ([2]; CCR6, mean of runs) | IC50 ([2]; CCR6, run 1) | IC50 ([2]; CCR6, run 2) | IC50 ([3]; CXCR6, mean of runs) | IC50 ([3]; CXCR6, run 1) | IC50 ([3]; CXCR6, run 2)
O=C(CN1C2CCCC1CC(NC(=O)c1ccccc1)C2)Nc1ccccc1 (stereo not drawn) | > 79 µM (inactive) | > 79 µM | > 79 µM | > 79 µM (inactive) | > 79 µM | > 79 µM | > 79 µM (inactive) | > 79 µM | > 79 µM
COc1ccc(NC(=O)CN2C3CCCC2CC(NC(=O)c2ccc(OC)cc2)C3)cc1 (stereo not drawn) |  | > 79 µM | 4.23 µM | > 79 µM (inactive) | > 79 µM | > 79 µM | > 79 µM (inactive) | > 79 µM | > 79 µM
COc1cc(C(=O)NC2CC3CCCC(C2)N3CC(=O)Nc2ccccc2Cl)cc(OC)c1OC (stereo not drawn) |  | > 79 µM | 0.818 µM | > 79 µM (inactive) | > 79 µM | > 79 µM | 0.338 µM | 0.191 µM | 0.484 µM
COc1cc(OC)cc(C(=O)NC2CC3CCCC(C2)N3CC(=O)Nc2ccccc2)c1 (stereo not drawn) |  | > 79 µM | 11.2 µM | > 79 µM (inactive) | > 79 µM | > 79 µM | > 79 µM (inactive) | > 79 µM | > 79 µM
COc1ccc(C(=O)NC2CC3CCCC(C2)N3CC(=O)Nc2ccc(C)cc2)cc1 (stereo not drawn) | > 79 µM (inactive) | > 79 µM | > 79 µM | > 79 µM (inactive) | > 79 µM | > 79 µM | > 79 µM (inactive) | > 79 µM | > 79 µM
COc1cc(C(=O)NC2CC3CCCC(C2)N3CC(=O)Nc2ccc(Cl)cc2)cc(OC)c1OC (stereo not drawn) |  | > 79 µM | 52.7 µM | > 79 µM (inactive) | > 79 µM | > 79 µM | 1.46 µM | 1.27 µM | 1.65 µM
COc1ccc(C(=O)NC2CC3CCCC(C2)N3CC(=O)Nc2ccccc2)cc1OC (stereo not drawn) | > 79 µM (inactive) | > 79 µM | > 79 µM | > 79 µM (inactive) | > 79 µM | > 79 µM | > 79 µM (inactive) | > 79 µM | > 79 µM
COc1ccc(NC(=O)CN2C3CCCC2CC(NC(=O)c2cc(OC)cc(OC)c2)C3)cc1 (stereo not drawn) | > 79 µM (inactive) | > 79 µM | > 79 µM | > 79 µM (inactive) | > 79 µM | > 79 µM | > 79 µM (inactive) | > 79 µM | > 79 µM
COc1ccc(NC(=O)CN2C3CCCC2CC(NC(=O)c2ccc(OC)c(OC)c2)C3)cc1 (stereo not drawn) |  | > 79 µM | 0.307 µM | > 79 µM (inactive) | > 79 µM | > 79 µM | > 79 µM (inactive) | > 79 µM | > 79 µM
COc1cc(OC)cc(C(=O)NC2CC3CCCC(C2)N3CC(=O)Nc2ccc(C)cc2)c1 (stereo not drawn) | > 79 µM (inactive) | > 79 µM | > 79 µM | > 79 µM (inactive) | > 79 µM | > 79 µM | > 79 µM (inactive) | > 79 µM | > 79 µM
COc1ccccc1NC(=O)CN1C2CCCC1CC(NC(=O)c1cc(OC)c(OC)c(OC)c1)C2 (stereo not drawn) |  | > 79 µM | 25.4 µM | > 79 µM (inactive) | > 79 µM | > 79 µM | 1.95 µM | 1.81 µM | 2.09 µM
COc1ccc(C(=O)NC2CC3CCCC(C2)N3CC(=O)Nc2ccccc2)cc1 (stereo not drawn) | > 79 µM (inactive) | > 79 µM | > 79 µM | > 79 µM (inactive) | > 79 µM | > 79 µM | > 79 µM (inactive) | > 79 µM | > 79 µM
COc1cc(C(=O)NC2CC3CCCC(C2)N3CC(=O)Nc2ccccc2)cc(OC)c1OC (stereo not drawn) | > 79 µM (inactive) | > 79 µM | > 79 µM | > 79 µM (inactive) | > 79 µM | > 79 µM | 4.78 µM and 4.75 µM | 4.48 µM and 4.08 µM | 5.09 µM and 5.43 µM
COc1ccc(NC(=O)CN2C3CCCC2CC(NC(=O)c2cc(OC)c(OC)c(OC)c2)C3)cc1 (stereo not drawn) | > 79 µM (inactive) | > 79 µM | > 79 µM | > 79 µM (inactive) | > 79 µM | > 79 µM | inactive | 12.4 µM | 26.4 µM
COc1cccc(C(=O)NC2CC3CCCC(C2)N3CC(=O)Nc2ccccc2)c1 (stereo not drawn) | > 79 µM (inactive) | > 79 µM | > 79 µM | > 79 µM (inactive) | > 79 µM | > 79 µM | > 79 µM (inactive) | > 79 µM | > 79 µM

The next lines start with the values.

IC50 ([1]; mean of runs) | IC50 ([1]; run 1) | IC50 ([1]; run 2) | IC50 ([2]; CCR6, mean of runs) | IC50 ([2]; CCR6, run 1) | IC50 ([2]; CCR6, run 2) | IC50 ([3]; CXCR6, mean of runs) | IC50 ([3]; CXCR6, run 1) | IC50 ([3]; CXCR6, run 2) | SMILES
> 79 µM (inactive) | > 79 µM | > 79 µM | > 79 µM (inactive) | > 79 µM | > 79 µM | > 79 µM (inactive) | > 79 µM | > 79 µM | O=C(CN1C2CCCC1CC(NC(=O)c1ccc3c(c1)OCO3)C2)Nc1ccccc1 (stereo not drawn)
> 79 µM (inactive) | > 79 µM | > 79 µM | > 79 µM (inactive) | > 79 µM | > 79 µM | > 79 µM (inactive) | > 79 µM | > 79 µM | COc1cccc(C(=O)NC2CC3CCCC(C2)N3CC(=O)Nc2ccc(Cl)cc2)c1 (stereo not drawn)
> 79 µM (inactive) | > 79 µM | > 79 µM | > 79 µM (inactive) | > 79 µM | > 79 µM | > 79 µM (inactive) | > 79 µM | > 79 µM | COc1cccc(C(=O)NC2CC3CCCC(C2)N3CC(=O)Nc2ccc(F)cc2)c1 (stereo not drawn)
> 79 µM (inactive) | > 79 µM | > 79 µM | > 79 µM (inactive) | > 79 µM | > 79 µM | > 79 µM (inactive) | > 79 µM | > 79 µM | COc1ccc(C(=O)NC2CC3CCCC(C2)N3CC(=O)Nc2ccc(Cl)cc2)cc1 (stereo not drawn)
> 79 µM (inactive) | > 79 µM | > 79 µM | > 79 µM (inactive) | > 79 µM | > 79 µM | > 79 µM (inactive) | > 79 µM | > 79 µM | COc1ccc(C(=O)NC2CC3CCCC(C2)N3CC(=O)Nc2ccc(Cl)cc2)cc1OC (stereo not drawn)
> 79 µM (inactive) | > 79 µM | > 79 µM | > 79 µM (inactive) | > 79 µM | > 79 µM | > 79 µM (inactive) | > 79 µM | > 79 µM | COc1ccc(NC(=O)CN2C3CCCC2CC(NC(=O)c2ccc4c(c2)OCO4)C3)cc1 (stereo not drawn)
> 79 µM (inactive) | > 79 µM | > 79 µM | > 79 µM (inactive) | > 79 µM | > 79 µM | > 79 µM (inactive) | > 79 µM | > 79 µM | COc1cc(OC)cc(C(=O)NC2CC3CCCC(C2)N3CC(=O)Nc2ccc(F)cc2)c1 (stereo not drawn)
> 79 µM (inactive) | > 79 µM | > 79 µM | > 79 µM (inactive) | > 79 µM | > 79 µM | > 79 µM (inactive) | > 79 µM | > 79 µM | COc1ccc(C(=O)NC2CC3CCCC(C2)N3CC(=O)Nc2ccc(F)cc2)cc1 (stereo not drawn)
> 79 µM (inactive) | > 79 µM | > 79 µM | > 79 µM (inactive) | > 79 µM | > 79 µM | > 79 µM (inactive) | > 79 µM | > 79 µM | O=C(CN1C2CCCC1CC(NC(=O)c1ccc3c(c1)OCO3)C2)Nc1ccc(F)cc1 (stereo not drawn)
> 79 µM (inactive) | > 79 µM | > 79 µM | > 79 µM (inactive) | > 79 µM | > 79 µM | > 79 µM (inactive) | > 79 µM | > 79 µM | COc1ccc(C(=O)NC2CC3CCCC(C2)N3CC(=O)Nc2ccc(F)cc2)cc1OC (stereo not drawn)
> 79 µM (inactive) | > 79 µM | > 79 µM | > 79 µM (inactive) | > 79 µM | > 79 µM | > 79 µM (inactive) | > 79 µM | > 79 µM | COc1ccc(C(=O)NC2CC3CCCC(C2)N3CC(=O)Nc2ccc(C)cc2)cc1OC (stereo not drawn)
 | > 79 µM | 28.6 µM | > 79 µM (inactive) | > 79 µM | > 79 µM | > 79 µM (inactive) | > 79 µM | > 79 µM | Cc1ccc(NC(=O)CN2C3CCCC2CC(NC(=O)c2ccc4c(c2)OCO4)C3)cc1 (stereo not drawn)
> 79 µM (inactive) | > 79 µM | > 79 µM | > 79 µM (inactive) | > 79 µM | > 79 µM | 3.51 µM | 3.08 µM | 3.95 µM | COc1cc(C(=O)NC2CC3CCCC(C2)N3CC(=O)Nc2ccc(F)cc2)cc(OC)c1OC (stereo not drawn)
 | > 79 µM | 1.18 µM | > 79 µM (inactive) | > 79 µM | > 79 µM | > 79 µM (inactive) | > 79 µM | > 79 µM | COc1cccc(C(=O)NC2CC3CCCC(C2)N3CC(=O)Nc2ccc(C)cc2)c1 (stereo not drawn)
